Results taken from ChEMBL document CHEMBL1155452, “Oncocin (VDKPPYLPRPRPPRRIYNR-NH2): a novel antibacterial peptide optimized against gram-negative human pathogens” (J Med Chem, 2010).

Experiments:
[1] = system: Micrococcus luteus; assay: Antibacterial activity against Micrococcus luteus ATCC 10240 after 20 hrs by broth microdilution assay; format: functional; conditions: ATCC 10240, 20 h
Summary of the method: (§1)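 Nutrient-broth overnight cultures diluted in 1% TSB; E. coli BL21AI 7.5 × 10^5 cells/well, M. luteus ATCC 10240 2 × 10^6 cells/well. Peptides serially 2-fold diluted in 1% TSB from 128 to typically 0.5 μg/mL. Incubation at 37 °C; A595 read after 20 ± 2 h. MIC is the lowest concentration with absorbance not above medium only. Triplicate.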

[2] = system: Escherichia coli; assay: Antibacterial activity against Escherichia coli BL21 AI after 20 hrs by broth microdilution assay; format: functional; summary of the method: as §1
[3] = Stability in 25% mouse serum assessed as half life at 75 ug/ml by MALDI-TOF-MS analysis; format: ADME, cell-free
Summary of the method: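 Peptide at 75 μg/mL final in pooled mouse serum (undiluted or 25% v:v aqueous), 37 °C. Triplicate aliquots taken at 0, 30, 60, 120 and 240 min and precipitated with 3% TCA on ice for 10 min. Supernatant neutralized with NaOH and analysed by RP-HPLC on C18 with TFA-containing gradient. Amounts expressed relative to 0 min; metabolites identified by MALDI-TOF-MS.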

MIC [1]	MIC [2]	half-life at 75 ug/ml [3]	Substance
64 µg/mL	128 µg/mL	–	H-VDKPPYLPRPTPPRRIYNNR-OH
8 µg/mL	8 µg/mL	–	H-VDKPPYLPRPRPPRRIYNNR-NH2
64 µg/mL	32 µg/mL	< 30 min	H-VDKPPYLPRPRPPRRIYNR-OH
